ZTA DNA inh = ZTA (EBV) inhibition in EBNA-1 counter-screen; P03206; ZTA-DNA binding, fluorescence polarization; inhibition, % at 11 µM; actives 0.15% (n = 320,000); AID 2234; in the data active means inhibition above about 33%
Target sequence (P03206 whole entry, looked up): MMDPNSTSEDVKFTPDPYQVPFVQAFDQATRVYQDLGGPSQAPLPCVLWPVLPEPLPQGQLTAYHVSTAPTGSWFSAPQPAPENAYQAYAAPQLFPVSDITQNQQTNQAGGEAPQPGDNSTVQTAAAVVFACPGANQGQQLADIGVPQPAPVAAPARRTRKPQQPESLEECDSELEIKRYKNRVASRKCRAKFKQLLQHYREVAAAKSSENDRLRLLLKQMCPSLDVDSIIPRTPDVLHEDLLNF
NS3 helicase inh = inhibitors of HCV NS3 helicase, primary screen, biochemical, Cy5 molecular beacon fluorescence | Hepatitis C virus NS3 helicase | NS3 helicase DNA unwinding | inhibition, % at 10.9 µM | actives 0.56% (n = 290,000) | AID 1800, 2009;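 active means inhibition above the mean of all tested compounds plus 3 SD, set per campaign, cut at about 35% in these data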;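 further: 0% = DMSO wells and 100% = thioflavine S control wells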
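test system = hepatitis C virus NS3 helicase domain fragment enzyme | reagent = annealed dual-labelled DNA beacon duplex, ATP-started | times = 1 h at 25 °C | detection = Cy5 fluorescence, 0 and 60 min reads | read-out basis = percent inhibition from t60/t0 fluorescence ratio | control set = DMSO and thioflavine S | replication = one well per compound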
ALR inh = inhibitors of human ALR sulfhydryl oxidase, primary screen, biochemical, H2O2 detection, HRP-luminol luminescence, single point; inhibition, % (no concentration beside the values); purified ALR, DTT oxidation; actives 3.8% (n = 290,000); AID 485317, 2010;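 active means mean replicate inhibition above about 79%, with every replicate also reaching it, limit read from the data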
Target sequence (P55789 whole entry, looked up): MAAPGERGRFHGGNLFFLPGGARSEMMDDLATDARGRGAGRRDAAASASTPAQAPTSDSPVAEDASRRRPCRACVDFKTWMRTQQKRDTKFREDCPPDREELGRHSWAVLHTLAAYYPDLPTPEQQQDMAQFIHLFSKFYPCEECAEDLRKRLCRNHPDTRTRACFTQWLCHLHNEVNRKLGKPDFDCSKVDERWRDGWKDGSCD
M18AAP inhibitor = PfM18AAP inhibitors, malaria aminopeptidase, primary screen, biochemical, QFRET, recombinant enzyme. actives 1.2% (n = 290,000). M18 aspartyl aminopeptidase (Plasmodium falciparum 3D7). H-Glu-NHMec fluorogenic cleavage. inhibition, % at 7.35 µM;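 active means inhibition above the campaign mean inhibition over all tested compounds plus 3 SD, cut at about 28% in these data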;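 further: 0% = plate median of test compound wells and 100% = 2 mM ZnCl2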
EBNA-1 inh = EBNA-1 DNA-binding inhibitors, primary screen, biochemical, fluorescence polarization. actives 0.34% (n = 300,000). inhibition, % at 14.8 µM. AID 1950, 2009; in the data active means inhibition above about 28%
core dimer inh = inhibitors of HCV core protein dimerization, primary screen, biochemical, TR-FRET, high-throughput; inhibition, % at 5 µM; TR-FRET GST/Flag-core106 dimerization, 1536-well; actives 0.33% (n = 300,000); AID 1899, 2009;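 active means inhibition above the mean of all tested compounds plus 3 SD, set per screening campaign, cut at about 45% in these data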
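Material: GST/Flag-tagged HCV core106 proteins. Incubation: 4 h, 22.5 °C incubation. Read-out basis: inhibition (%) from 671 over 617 nm ratio. Measured by: TR-FRET, excitation 340 nm, emission 617 and 671 nm.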
Starred values were filed as active, the others as inactive; ? = inconclusive; . = no result shown; + = active, no number. Only some compounds are listed: those with a hit (about 5.2% of all), similar ones and a draw of the others.

SMILES	ZTA DNA inh	NS3 helicase inh	ALR inh	M18AAP inhibitor	EBNA-1 inh	core dimer inh
Cc1cc(C)c(S(=O)(=O)NCC(=O)NCc2cc(=O)n(C)c(=O)n2C)c(C)c1	3	6	1	1	4	6
C(=N\Nc1nc2ccccc2[nH]1)/c1cccs1	-10	-3	99*	14	0	-22
CNc1nc(-c2ccc3c(c2)CCN3C(=O)c2ccccc2F)cs1	.	-6	.	2	.	.
O=C(COC(=O)c1cc[n+]([O-])cc1)Nc1ccc(SC(F)F)cc1	5	4	95*	1	-6	10
CC(=O)c1ccc(S(=O)(=O)N2CCN(C(=O)CSc3ccc(C)c(C)c3)CC2)cc1	-1	4	6	-8	-14	-2
COC(=O)Cn1c2c(c3cc(C)ccc31)CCCC2	0	.	-9	.	2	-7
CCCCCc1cc(=O)oc2c(C(CCN(CC)CC)c3ccc(N(C)C)cc3)c(OC)cc(OC)c12 (stereo not drawn)	0	.	.	.	-2	-21
Nc1cc(N)nc(SCC(=O)NC(=O)NC2CCCC2)n1	3	.	.	.	.	.
C1CN(CCN2CCOCC2)CCN1	-8	1	-4	4	-6	6
O=C(Nc1ccc2c(c1)nc1n2CCSC1)c1ccco1	7	-1	99*	0	3	25
CNC(=O)COC(=O)c1ccc(NC(=O)CC#N)cc1	12	-1	98*	2	-9	-5
COc1ccc2nc(C)cc(N/N=C/c3cccc(OC)c3O)c2c1	14	-56	87*	7	-1	5
O=C(CSc1nc2ccccc2[nH]1)Nc1ccc2[nH]c(=O)[nH]c2c1	5	.	98*	.	.	.
COc1ccccc1N1CCN(/N=C\c2sccc2C)CC1	-3	-3	95*	-8	-7	1
C=CCn1c(N)cc(=O)nc1SC(C)C(=O)Nc1ccc(C(=O)OCC)cc1 (stereo not drawn)	-8	0	-3	-1	0	-19
CC(C)NC(=O)COc1nncc2ccccc12	3	3	100*	1	-6	0
Cn1cc(S(=O)(=O)N2CCCC2)cc1C(=O)NCCc1ccccc1	-4	7	1	5	13	4
COc1cc(/C=C2\SC(=Nc3ccccc3OC)NC2=O)ccc1O	-7	3	99*	11	-2	-8
C/C(=N\Nc1ccc(S(=O)(=O)N2CCOCC2)cc1[N+](=O)[O-])C(C)C	16	0	2	-7	2	0
CCSc1ncc(/C=N/Nc2ccc(Cl)cc2)n1C	15	-12	?	-5	5	-16
Cc1nc2ccc(S(=O)(=O)NCC(=O)N3CCN(c4ccccc4)CC3)cc2s1	-6	6	32	-27	2	2
c1ccc(-c2nnc(CN3CCN(c4ccccc4)CC3)o2)cc1	4	7	98*	2	5	4
Cc1ccc(SCC(=O)O/N=C(\N)c2ccc([N+](=O)[O-])cc2)cc1	8	5	98*	3	8	-3
CCOC(=O)CNc1nnc(SCC(=O)OCC)[nH]c1=O	0	7	100*	-63	7	-6
NCCC1CCCC(CCN)N1 (stereo not drawn)	+	.	-17	.	+	12
SMILES	ZTA DNA inh	NS3 helicase inh	ALR inh	M18AAP inhibitor	EBNA-1 inh	core dimer inh
C=CCc1cccc(/C=N/NC(=O)C[n+]2ccccc2)c1O	6	-14	21	29*	6	7
COc1cc(/C=N/N2CCN(c3ccccc3OC)CC2)ccc1O	16	4	99*	5	4	1
O=c1ccc2ccc(OCCOc3cccc(Cl)c3)cc2o1	10	-3	0	-10	4	6
COc1ccc(-c2[nH]c(-c3ccc(C(=O)O)cc3)nc2-c2ccccc2)cc1	8	2	99*	1	9	8
Cc1ccc(NC(=O)CSC2=NCCN2)cc1	5	2	-3	5	-1	-7
Cc1nc(SCC(=O)Nc2c(C)n(C)n(-c3ccccc3)c2=O)c(C#N)c(C)c1C	8	.	.	.	.	.
CCOc1cc(/C=N/NC(=O)NN(C)c2ncc(C(F)(F)F)cc2Cl)ccc1O	1	-10	99*	11	-5	-3
NS(=O)(=O)c1ccc2c(c1)C1C=CCC1C(C1CC=CCC1)N2 (stereo not drawn)	-10	15	-30	20	-7	65*
O=C(c1cc(-c2ccc(O)cc2)on1)N1CCN(c2ccc(F)cc2)CC1	-14	1	91*	2	-21	2
COC(Cc1n[nH]c(=S)n1-c1ccccc1)OC	-3	0	93*	12	-2	1
CC(=O)Nc1ccc(S(=O)(=O)NNC(=O)COc2ccc(C(C)(C)C)cc2)cc1	1	0	97*	-16	6	0
COc1ccc(CCNC(=O)CN(C)S(=O)(=O)c2cccs2)cc1	-3	.	-2	.	.	.
C=CCOC(=O)/C=C/C(=O)NC(N)=O	18	6	98*	-55	11	-1
Cc1ccc(S(=O)(=O)Nc2nc(C)c(C(=O)NN)s2)cc1	16	10	-6	-1	5	3
CCCCn1c(N)c(N(CCOC)C(=O)CCCc2nc3ccccc3s2)c(=O)[nH]c1=O	14	.	.	.	-5	-5
CCN(C(=O)CSc1nc2cc(S(=O)(=O)N(CC)CC)ccc2o1)C1CCS(=O)(=O)C1 (stereo not drawn)	-5	4	-66	28*	2	1
Cc1cc(NC(=O)C(C)SCC(=O)OCc2ccc(Cl)cc2Cl)no1 (stereo not drawn)	-7	.	.	.	.	.
CC(=O)Nc1nc(C)c(-c2csc(Nc3ccc(O)cc3)n2)s1	-20	-4	99*	28*	-2	-28
c1cncc(Nc2nc(-c3ccncc3)cs2)c1	-4	-3	19	-9	-3	-3
[O-]c1c[n+](-c2ccc(-[n+]3cc([O-])on3)cc2)no1	-4	0	98*	-7	-3	26
CC1CCC2(CC1)NC(=O)N(CC(=O)NC1CCCCC1C)C2=O (stereo not drawn)	.	.	0	.	.	.
Cc1cc(C)cc(NC(=O)CCC(=O)Nc2nnc(C(C)C)s2)c1	22	-7	-2	-16	-4	5
CCN1CCN(C(=S)c2ccc(SC)cc2)CC1	1	-2	-20	31*	-8	-1
COc1cccc(CCNC(=O)CCc2nnc(-c3cc(C)oc3C)o2)c1	7	2	7	6	-10	0
Cc1ccc(NC(=O)NNC(=O)c2ccccc2)cc1	-1	9	4	16	6	1
